ABHD4 inh = ABHD4 (mouse) inhibition, primary FP screen | 370,000 compounds, 0.54% hits | purified mABHD4, FP-Rh probe fluorescence polarization | inhibition, % at 8.92 µM | Q8VD66 | AID 720543;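 active = inhibition exceeding the mean over every tested compound plus 3 SD, cut at about 30% in these data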;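 note: 0% = plate median of compound wells and 100% = S159A mutant with DMSO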
Target sequence (Q8VD66 whole entry, looked up): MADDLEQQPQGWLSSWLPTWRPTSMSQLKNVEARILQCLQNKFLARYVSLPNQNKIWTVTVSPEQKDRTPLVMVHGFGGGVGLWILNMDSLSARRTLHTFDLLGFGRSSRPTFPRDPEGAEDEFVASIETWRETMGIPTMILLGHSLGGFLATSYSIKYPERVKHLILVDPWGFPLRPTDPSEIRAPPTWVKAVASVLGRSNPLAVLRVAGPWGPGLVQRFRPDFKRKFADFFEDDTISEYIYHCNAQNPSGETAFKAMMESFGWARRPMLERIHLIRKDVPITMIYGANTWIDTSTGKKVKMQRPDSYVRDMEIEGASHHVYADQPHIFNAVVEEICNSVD
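System: mouse ABHD4 enzyme, wild type / Medium: HEPES pH 7.0, NaCl, Pluronic buffer / Reagent: FP-Rh activity-based fluorescent probe / Control set: S159A mutant high control, sample median low control / Detection: fluorescence polarization with parallel and perpendicular emission, 525/598 nm / Schedule: 45 min + 60 min at 25 °C / Compound dosing: 8.92 µM, single dose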
TCR CD3 inh = inhibitors of human TCR-CD3 interaction | TAMRA-labeled TCR probe fluorescence, biochemical | inhibition, % at 9.4 µM | 360,000 compounds, 0.37% hits; in the data active = inhibition above about 19%;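 note: recombinant mutant TCR 2C K166C tagged with TAMRA read by polarization; 0% = receptor in buffer alone and 100% = receptor with positive control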
HTRA1 inh = HTRA1 (human) protease inhibition | inhibition, % at 5.96 µM | recombinant HTRA1, FP-rhodamine activity-based probe, fluorescence polarization | Q92743 | 340,000 compounds, 0.5% hits | AID 504803; in the data active = inhibition above about 36%;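 note: 0% = enzyme with DMSO and 100% = wells lacking enzyme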
rCAG RNA binder = r(CAG) repeat RNA binding | TO-PRO-1 dye displacement fluorescence | AID 651821 | 370,000 compounds, 1.3% hits | inhibition, % at 3 µM;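 active = inhibition above the plate cutoff, the mean of all test compounds on that plate plus 3 SD, cut at about 35% in these data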;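 note: 0% = DMSO alone and 100% = 100 µM mitoxantrone as full dye displacement; higher means more dye released from RNA so lower well fluorescence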
PRMT1 FP inh = blocks human protein arginine methyltransferase 1; Q99873; inhibition, % at 2.79 µM; 370,000 compounds, 1.3% hits; recombinant PRMT1, activity-based probe fluorescence polarization;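 active = inhibition above about 21% made by adding two undisclosed values, limit read from the data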
SIAE primary = human SIAE inhibition, primary screen; AID 1053197; SIAE FP-Rh probe binding, fluorescence polarization; Q9HAT2; 370,000 compounds, 0.69% hits; inhibition, % at 9.66 µM;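 active = inhibition above a cutoff: mean of compounds within the control limits plus 3 SD of those, cut at about 17% in these data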;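 note: 0% = plate median of compound wells and 100% = probe without SIAE protein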
rCAG binder conf = r(CAG) RNA repeat binding, confirmation. 4,300 compounds, 70% hits. TO-PRO-1 dye displacement fluorescence. AID 652065. inhibition, % at 3 µM. shares compounds with rCAG RNA binder;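 active = inhibition above a per-plate cutoff, the mean inhibition of sample wells plus 3 SD, cut at about 35% in these data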;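 note: loss of TO-PRO-1 fluorescence as compound displaces dye from 1x1 AA loop RNA; 0% = DMSO only wells and 100% = 100 µM mitoxantrone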
dCAG dye counter = counter-screen for rCAG RNA binders: DNA CAG dye complex inhibitors; AID 652068; d(CAG) DNA oligo TO-PRO-1 dye displacement, fluorescence; shares compounds with rCAG RNA binder; 4,300 compounds, 94% hits; inhibition, % at 3 µM;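 active = inhibition above its plate's cutoff, the mean test-well inhibition plus 3 SD, cut at about 4.8% in these data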;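 note: 0% = DNA dye mix with DMSO and 100% = 100 µM mitoxantrone; hits displace the dye from DNA and so lower well fluorescence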
An asterisk follows results filed as active; . = no result given. This is a sample that favours compounds with a hit; in the whole collection about 3.5% have one here.

SMILES	ABHD4 inh	TCR CD3 inh	HTRA1 inh	rCAG RNA binder	PRMT1 FP inh	SIAE primary	rCAG binder conf	dCAG dye counter
O=C(O)c1cccc(S(=O)(=O)N2CCC(Cc3ccccc3)CC2)c1	0	7	3	22	0	2	.	.
O=C(N/N=C\C=C\c1ccco1)c1cc(-c2ccc3ccccc3c2)n[nH]1	-35	5	-36	44*	8	-7	34	20*
C=CCc1cccc2cc(C(=O)NCCOC)c(=O)oc12	9	-9	-2	-2	5	-6	.	.
CC(C)C[C@@H]1COc2cccc(F)c2S(=O)(=O)N1C	2	.	.	-1	-2	2	.	.
O=C(COc1ccc(Cl)cc1Cl)Nc1ccc(C(=O)Nc2ccccc2C(=O)O)cc1	-27	7	-27	50*	2	-28	86*	74*
COc1cccc(-n2c(C)cc(/C=C3/C(=N)N4C(=NC3=O)SN=C4S(C)(=O)=O)c2C)c1	-2	1	-17	65*	6	-15	79*	50*
CCc1ccc(-c2cc(C(=O)Nc3ccc(S(=O)(=O)NC(C)=O)cc3)c3ccccc3n2)cc1	-66	-8	-31	58*	-1	-14	63*	29*
Cc1noc(NS(=O)(=O)c2ccc(NC(=O)c3cc(=O)c4ccccc4o3)cc2)c1C	0	4	-5	37*	-7	-4	13	2
CCCCN(CCCC)c1ccc(C(=O)c2ccccc2C(=O)O)c(O)c1	15	6	-18	72*	-1	6	57*	21*
O=C(NC1CCCC1)c1ccc(COc2ccccc2)o1	-7	.	.	3	5	-2	.	.
COCc1cc(C)n(CC(=O)N/N=C/c2ccc(-c3ccc(Cl)c(C(=O)O)c3)o2)c(=O)c1C#N	1	6	2	38*	6	-1	41*	14*
CCN(CC)C(=O)CC[C@@H]1CC[C@]2(CCCN(Cc3cccnc3)C2)O1	7	.	.	2	-2	0	.	.
Cc1cc(C)cc(NC(=O)CSc2ncc(S(=O)(=O)c3ccccc3)c(=O)[nH]2)c1	-10	6	.	61*	-3	9	47*	15*
CCOC(=O)C1=C(CSc2nc(-c3ccncc3)ccc2C#N)OC(N)=C(C#N)C1c1ccc(OC)cc1 (stereo unspecified)	-5	-17	-15	9	15	-16	.	.
CCC(C)NC(=O)CSc1nc2c(sc(=S)n2-c2cc(Cl)ccc2OC)c(=O)[nH]1 (stereo unspecified)	-5	-6	-2	46*	-1	5	38*	8.5*
Brc1ccc2nc(-c3ccc(CN4CCC(c5nc6ccccc6[nH]5)CC4)cc3)c(-c3ccccc3)nc2c1	3	5	.	14	-2	-23	.	.
Cc1cccc(C(=O)OCC(=O)NC(C)CCc2ccccc2)c1 (stereo unspecified)	9	-5	-14	-5	6	-5	.	.
Cc1cnc(NC(=O)CSc2ccccc2)s1	-9	-6	1	4	0	-2	.	.
CSc1ncc(Cl)c(C(=O)Nc2nnc(SC/C=C/c3ccccc3)s2)n1	-47	9	-36	66*	1	1	67*	20*
O=C1C(c2cc(=O)c3ccccc3[nH]2)=C(O)c2ccccc21	15	3	-5	63*	-4	-8	36*	8.5*
O=C1CCCC2=C1C(c1cccs1)Nc1ccc3ncccc3c12 (stereo unspecified)	6	-3	4	2	4	3	.	.
O=C(O)/C(=C\c1ccccc1Cl)c1ccc(S(=O)(=O)N2CCCCC2)s1	8	-1	-12	51*	1	-4	34	9.4*
Cc1csc(NC(=O)c2ccc(COc3cccc(F)c3)o2)n1	-9	.	.	6	2	-1	.	.

Screening data (PubChem BioAssay)
